Experimental findings from ChEMBL document CHEMBL1149152, “Selective, orally active gamma-aminobutyric acidA alpha5 receptor inverse agonists as cognition enhancers” (J Med Chem, 2004) are described below.

Test [1] concerns the target GABA-A receptor; alpha-3/beta-3/gamma-2 (Homo sapiens) (UniProt P18507+P28472+P34903). In words: Percentage modulation of submaximal (EC20) response to GABA in Xenopus oocytes expressing human GABA-A alpha-3-beta-3-gamma-2 subunits. Further: test concentration or dose not given here. Format: cell-based. The settings on record: Oocyte. Summed up:
(§1)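 Two-electrode voltage clamp on Xenopus laevis oocytes transiently expressing human GABA-A receptor subtypes. Modulation of the submaximal GABA (EC20) ion current is expressed as a percentage. Values are the arithmetic mean ± SEM from at least three independent cells.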

Test [2] concerns the target GABA-A receptor; alpha-5/beta-3/gamma-2 (Homo sapiens) (UniProt P18507+P28472+P31644). Put plainly: Percentage modulation of submaximal (EC20) response to GABA in Xenopus oocytes expressing human GABA-A alpha-5-beta-3-gamma-2 subunits. Further: test concentration or dose not given here. Format: cell-based. The settings on record: Oocyte. A digest of the protocol: as §1
Test [3] has as its target T1, GABA-A receptor; alpha-3/beta-3/gamma-2 (Homo sapiens, UniProt P18507+P28472+P34903).
T1 sequence (P18507 whole entry): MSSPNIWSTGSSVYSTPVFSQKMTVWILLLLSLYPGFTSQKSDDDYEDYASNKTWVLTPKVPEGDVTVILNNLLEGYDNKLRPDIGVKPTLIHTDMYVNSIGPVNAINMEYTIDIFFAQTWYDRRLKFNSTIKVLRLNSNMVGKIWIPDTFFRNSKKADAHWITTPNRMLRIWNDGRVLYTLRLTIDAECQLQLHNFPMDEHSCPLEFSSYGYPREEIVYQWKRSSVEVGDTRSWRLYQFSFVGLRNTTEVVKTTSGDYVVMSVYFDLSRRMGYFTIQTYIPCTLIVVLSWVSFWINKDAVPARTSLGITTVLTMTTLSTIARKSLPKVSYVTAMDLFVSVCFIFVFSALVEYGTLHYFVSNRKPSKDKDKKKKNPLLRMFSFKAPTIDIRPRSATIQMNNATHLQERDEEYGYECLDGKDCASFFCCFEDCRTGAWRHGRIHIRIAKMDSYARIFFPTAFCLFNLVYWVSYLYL
T1 sequence (P28472 whole entry): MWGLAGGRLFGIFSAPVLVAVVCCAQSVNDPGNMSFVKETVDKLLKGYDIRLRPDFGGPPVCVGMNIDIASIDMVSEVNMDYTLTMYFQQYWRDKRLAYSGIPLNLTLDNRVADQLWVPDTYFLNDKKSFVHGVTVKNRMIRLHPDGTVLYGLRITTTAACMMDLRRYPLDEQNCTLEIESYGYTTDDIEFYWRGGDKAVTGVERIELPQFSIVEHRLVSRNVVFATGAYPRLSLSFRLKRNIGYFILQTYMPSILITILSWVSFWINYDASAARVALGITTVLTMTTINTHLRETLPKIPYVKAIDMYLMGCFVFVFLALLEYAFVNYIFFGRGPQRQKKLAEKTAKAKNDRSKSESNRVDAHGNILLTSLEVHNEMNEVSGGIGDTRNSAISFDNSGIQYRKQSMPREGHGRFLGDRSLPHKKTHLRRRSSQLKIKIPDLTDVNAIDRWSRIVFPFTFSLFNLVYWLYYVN
T1 sequence (P34903 whole entry): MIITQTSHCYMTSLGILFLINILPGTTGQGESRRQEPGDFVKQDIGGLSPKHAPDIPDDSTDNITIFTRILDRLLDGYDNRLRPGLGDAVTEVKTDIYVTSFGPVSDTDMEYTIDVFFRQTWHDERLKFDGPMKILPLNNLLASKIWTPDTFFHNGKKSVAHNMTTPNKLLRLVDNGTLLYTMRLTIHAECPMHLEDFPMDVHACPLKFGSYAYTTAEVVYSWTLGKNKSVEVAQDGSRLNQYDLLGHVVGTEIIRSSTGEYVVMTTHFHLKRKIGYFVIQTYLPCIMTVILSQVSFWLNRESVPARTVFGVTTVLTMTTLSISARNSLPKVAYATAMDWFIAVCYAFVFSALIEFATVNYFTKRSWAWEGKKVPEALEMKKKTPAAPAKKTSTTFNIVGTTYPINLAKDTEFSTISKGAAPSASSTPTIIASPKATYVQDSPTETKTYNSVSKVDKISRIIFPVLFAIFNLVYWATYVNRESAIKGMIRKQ
Put plainly: Displacement of [3H]-Ro- 15-1788 from human GABA-A alpha-3-beta-3-gamma-2 receptor subunits expressed in Xenopus oocytes. Format: cell-based, Oocyte. A digest of the protocol:
(§2)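 Radioligand displacement of [3H]Ro 15-1788 from recombinant human GABA-A receptor subtypes. Ki values are the mean of at least two independent determinations, with SEM given where at least three were performed.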
(In a radioligand displacement assay an active substance lowers the binding of a labelled ligand.)

In test [4] the target is T2, GABA-A receptor; alpha-1/beta-3/gamma-2 (Homo sapiens, UniProt P14867+P18507+P28472).
T2 sequence (P14867 whole entry): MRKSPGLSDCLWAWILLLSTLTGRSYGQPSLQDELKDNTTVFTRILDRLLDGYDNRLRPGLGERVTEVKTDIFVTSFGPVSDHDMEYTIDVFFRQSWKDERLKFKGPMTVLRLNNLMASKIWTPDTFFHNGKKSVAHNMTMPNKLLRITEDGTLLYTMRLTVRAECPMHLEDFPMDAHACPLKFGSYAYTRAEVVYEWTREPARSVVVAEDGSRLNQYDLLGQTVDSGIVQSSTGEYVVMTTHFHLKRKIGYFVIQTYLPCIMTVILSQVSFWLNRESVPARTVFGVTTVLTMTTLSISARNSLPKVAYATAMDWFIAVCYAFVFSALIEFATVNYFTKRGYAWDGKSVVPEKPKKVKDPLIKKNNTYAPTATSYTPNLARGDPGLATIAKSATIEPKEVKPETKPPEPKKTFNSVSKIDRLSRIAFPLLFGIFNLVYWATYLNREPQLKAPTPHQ
T2 sequence (P18507 whole entry): T1 sequence (P18507 whole entry)
T2 sequence (P28472 whole entry): T1 sequence (P28472 whole entry)
Put plainly: Displacement of [3H]-Ro- 15-1788 from human GABA-A alpha-1-beta-3-gamma-2 receptor subunits expressed in Xenopus oocytes. Format: cell-based, Oocyte. A digest of the protocol: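 Radioligand binding to recombinant human GABA-A receptor subtypes, measuring displacement of [3H]Ro 15-1788. Ki values are the mean of at least two independent determinations, with SEM given where at least three were performed.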

Test [5] deals with T3, GABA-A receptor; alpha-5/beta-3/gamma-2 (Homo sapiens, UniProt P18507+P28472+P31644).
T3 sequence (P18507 whole entry): T1 sequence (P18507 whole entry)
T3 sequence (P28472 whole entry): T1 sequence (P28472 whole entry)
T3 sequence (P31644 whole entry): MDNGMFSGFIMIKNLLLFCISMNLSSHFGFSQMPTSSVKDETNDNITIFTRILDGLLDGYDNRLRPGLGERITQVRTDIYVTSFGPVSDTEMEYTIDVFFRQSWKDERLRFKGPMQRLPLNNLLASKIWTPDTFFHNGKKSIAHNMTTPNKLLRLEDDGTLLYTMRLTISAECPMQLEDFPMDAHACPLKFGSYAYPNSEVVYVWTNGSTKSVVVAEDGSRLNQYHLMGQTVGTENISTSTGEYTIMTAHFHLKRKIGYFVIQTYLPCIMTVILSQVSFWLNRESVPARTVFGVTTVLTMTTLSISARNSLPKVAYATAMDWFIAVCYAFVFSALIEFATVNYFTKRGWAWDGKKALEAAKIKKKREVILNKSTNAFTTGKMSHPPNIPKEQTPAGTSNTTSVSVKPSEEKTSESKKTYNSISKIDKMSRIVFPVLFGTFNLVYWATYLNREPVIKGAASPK
In words: Displacement of [3H]-Ro- 15-1788 from human GABA-A alpha-5-beta-3-gamma-2 receptor subunits expressed in Xenopus oocytes. Format: cell-based, Oocyte. A digest of the protocol: as §2

Test [6] has as its target GABA-A receptor; alpha-1/beta-3/gamma-2 (Homo sapiens) (UniProt P14867+P18507+P28472). In words: Percentage modulation of submaximal (EC20) response to GABA in Xenopus oocytes expressing human GABA-A alpha-1-beta-3-gamma-2 subunits. Further: test concentration or dose not given here. Format: cell-based. Particulars: Oocyte. Summed up: as §1
In test [7] the target is T4, GABA-A receptor; alpha-2/beta-3/gamma-2 (Homo sapiens, UniProt P18507+P28472+P47869).
T4 sequence (P18507 whole entry): T1 sequence (P18507 whole entry)
T4 sequence (P28472 whole entry): T1 sequence (P28472 whole entry)
T4 sequence (P47869 whole entry): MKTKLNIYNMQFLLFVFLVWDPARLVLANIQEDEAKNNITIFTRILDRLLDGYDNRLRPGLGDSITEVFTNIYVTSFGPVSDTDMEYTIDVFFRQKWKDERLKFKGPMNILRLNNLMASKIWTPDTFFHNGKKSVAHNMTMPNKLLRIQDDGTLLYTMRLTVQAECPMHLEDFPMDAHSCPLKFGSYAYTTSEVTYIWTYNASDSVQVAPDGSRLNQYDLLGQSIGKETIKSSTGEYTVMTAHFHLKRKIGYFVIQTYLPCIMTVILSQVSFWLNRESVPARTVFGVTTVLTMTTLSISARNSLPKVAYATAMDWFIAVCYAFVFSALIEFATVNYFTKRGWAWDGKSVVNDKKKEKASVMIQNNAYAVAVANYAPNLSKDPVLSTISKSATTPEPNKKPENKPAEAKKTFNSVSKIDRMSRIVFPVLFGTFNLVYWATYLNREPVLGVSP
In words: Displacement of [3H]-Ro- 15-1788 from human GABA-A alpha-2-beta-3-gamma-2 receptor subunits expressed in Xenopus oocytes. Format: cell-based, Oocyte. Summed up:
as §2

Test [8] deals with GABA-A receptor; alpha-2/beta-3/gamma-2 (Homo sapiens) (UniProt P18507+P28472+P47869). In words: Percentage modulation of submaximal (EC20) response to GABA in Xenopus oocytes expressing human GABA-A alpha-2-beta-3-gamma-2 subunits. Further: test concentration or dose not given here. Format: cell-based. Particulars: Oocyte. Summed up: as §1

In general, Ki refers to a dissociation constant, usually derived from enzyme kinetics or from competition with a known ligand. Read a low Ki as tighter binding.

For the compound `Cc1cc(-c2nnc3c4ccccc4c(OCc4cn(C)nn4)nn23)no1`, the Efficacy in test [1] is 4%; in test [2] it was -29%; in test [6], -4%; in test [8], 12%. In addition, the Ki in test [3] was determined as 0.61 nM; in test [4] it was 0.88 nM; in test [5] it was 0.66 nM; in test [7], 0.58 nM.

Turning to `Cc1cccc(COc2nn3c(-c4ccccc4)nnc3c3c2C2CCC3CC2)n1`, the Efficacy in test [2] is 15%. Further, the Ki was determined as 25 nM in test [3], 170 nM in test [4], 2.9 nM in test [5] and 46 nM in test [7].

In the case of `CNC1=Nc2ccc(Cl)cc2C(c2ccccc2)=[N+]([O-])C1`, the Efficacy is 173% in test [1], 165% in test [6] and 101% in test [8].

For the compound `Cc1cccc(COc2nn3c(-c4ccoc4)nnc3c3c2C2CCC3CC2)n1`, the Efficacy in test [1] is -4%; in test [2] it was -24%; in test [8], -6%. For the same compound, the Ki was determined as 40 nM in test [3], 250 nM in test [4], 3.1 nM in test [5] and 63 nM in test [7].

As to `Cc1cc(-c2nnc3c4ccccc4c(OCc4cnn(C)n4)nn23)no1`, the Efficacy in test [1] is -3%; in test [2], -35%; in test [6] it was -5%; in test [8], 9%. Moreover, the Ki in test [3] was 0.8 nM; in test [4] it was 1.3 nM; in test [5] it was 0.87 nM; in test [7], 0.64 nM.

Consider `Cc1cccc(COc2nn3c(-c4ccsc4)nnc3c3c2C2CCC3CC2)n1`, for which the Efficacy came to 38% in test [1], 17% in test [6] and 9% in test [8]. The Ki in test [3] worked out at 48 nM; in test [4], 270 nM; in test [5], 3.7 nM; in test [7], 110 nM.

For the compound `Cc1cccc(COc2nn3c(-c4cc(C)on4)nnc3c3c2C2CCC3CC2)n1`, the Efficacy is -1% in test [1], -29% in test [2] and 15% in test [8]. Further, the Ki in test [3] worked out at 41 nM; in test [4], 280 nM; in test [5], 4.6 nM; in test [7] it was 86 nM.

As to `Cc1cccc(COc2nn3c(-c4nc(C)no4)nnc3c3c2C2CCC3CC2)n1`, the Efficacy in test [1] was -21%; in test [2], -35%; in test [6], -15%; in test [8], -10%. Besides, the Ki is 7.6 nM in test [3], 74 nM in test [4], 1.1 nM in test [5] and 17 nM in test [7].

For `Cc1cccc(COc2nn3c(-c4cc(C)on4)nnc3c3ccccc23)n1`, the Efficacy in test [2] is -15%. Also, the Ki in test [3] is 1.3 nM; in test [4] it was 0.88 nM; in test [5], 0.79 nM; in test [7], 1.6 nM.

As to `Cc1cc(-c2nnc3c4ccccc4c(OCc4cnnn4C)nn23)no1`, the Efficacy in test [1] was -6%; in test [2] it was -33%; in test [6], -8%; in test [8] it was -25%. Also, the Ki in test [3] is 5.2 nM; in test [4], 4.2 nM; in test [5] it was 2 nM; in test [7], 2.8 nM.

As to `CCc1c(C(=O)OC)ncc2[nH]c3cc(OC)c(OC)cc3c12`, the Efficacy in test [1] was -52%; in test [2], -52%; in test [6], -36%; in test [8] it was -34%. Further, the Ki in test [3] is 10 nM; in test [4], 16 nM; in test [5], 2.3 nM; in test [7] it was 11 nM.

`Cc1cc(-c2nnc3c4ccccc4c(OCc4ccccn4)nn23)no1`: the Efficacy in test [1] was -4%; in test [2], -46%; in test [6] it was -2%. The Ki in test [3] came out at 0.96 nM; in test [4], 0.93 nM; in test [5], 0.62 nM; in test [7], 1.5 nM.
